The entries come from a sample that favours hits as a whole.
NOD2-RIPK2 inh: NOD2-RIPK2 protein interaction inhibition | O43353 | CHO BLA complementation NOD2-RIPK2, CCF4 ratio | inhibition, % at 4.98 µM | actives 0.38% (n = 360,000); in the data active means inhibition above about 21%
Target sequence (O43353 whole entry, looked up): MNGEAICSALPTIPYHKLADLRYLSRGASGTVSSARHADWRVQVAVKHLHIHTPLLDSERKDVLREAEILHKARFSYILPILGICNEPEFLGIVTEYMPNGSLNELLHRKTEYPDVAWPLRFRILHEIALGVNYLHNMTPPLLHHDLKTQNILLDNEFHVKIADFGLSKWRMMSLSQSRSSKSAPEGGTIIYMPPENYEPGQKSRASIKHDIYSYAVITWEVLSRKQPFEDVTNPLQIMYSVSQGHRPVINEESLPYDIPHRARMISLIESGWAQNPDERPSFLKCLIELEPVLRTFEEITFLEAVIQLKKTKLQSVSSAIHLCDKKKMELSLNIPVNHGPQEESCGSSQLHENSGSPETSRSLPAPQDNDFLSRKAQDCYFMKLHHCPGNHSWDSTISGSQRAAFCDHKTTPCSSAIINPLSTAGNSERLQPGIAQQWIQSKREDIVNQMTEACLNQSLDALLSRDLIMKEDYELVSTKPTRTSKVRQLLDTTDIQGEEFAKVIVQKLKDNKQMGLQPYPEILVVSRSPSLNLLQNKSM
TLR9-MyD88 block: blocks human TLR9 binding to MyD88; Q9NR96+Q99836; CHO BLA complementation TLR9-MyD88, CCF4 FRET ratio; actives 0.21% (n = 340,000); inhibition, % at 4.98 µM;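 active means inhibition above the mean over all tested compounds plus 3 SD, cut at about 21% in these data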
XBP1 UPR activ: activators of adaptive arm of unfolded protein response (XBP1) | CHO-XBP1 luciferase reporter, IRE1-XBP1 UPR activation, luminescence; percent of tunicamycin response, DMSO as zero | activation, % at 20 µM | actives 0.33% (n = 330,000) | AID 463104;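 active means versus positive control, 20 µM dose yields 30% or more activation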
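Material: IRE1-XBP1 luciferase reporter CHO line / Quantity: one thousand reporter cells per well / Buffer or medium: F12 with 10% serum / Compound: 20 µM single concentration, DMSO 1% / Times: 6 h treatment, 37 °C / Detection: Steady-Glo luciferase glow luminescence, 10 min after reagent addition / Benchmarks: tunicamycin high, DMSO low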
UPR CHOP act: apoptotic UPR (CHOP) activation | actives 0.34% (n = 330,000) | activation, % at 10 µM | AID 449763 | CHO-CHOP luciferase reporter, luminescence; percent of tunicamycin response over DMSO baseline;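 active means at 10 µM dose, activation of 40% or more, normalized to positive control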
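System: CHO-CHOP luciferase reporter cell line | Buffer or medium: F12 medium containing 10% fetal bovine serum | Doses: One dose, 10 µM in 0.5% DMSO | Times: 6 h compound exposure at 37 °C after overnight seeding | Signal: Luciferase luminescence | Read-out: % activation vs tunicamycin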
TLR4-MyD88 BLA: blocks binding of human TLR4 to MyD88. O00206+Q99836. AID 861. actives 0.18% (n = 200,000). inhibition, % at 8.4 µM. HeLa CL3-4 TLR4/MyD88 BLA complementation, FRET ratio; in the data active means inhibition above about 25%
CHOP inh: CHOP inhibition in unfolded protein response; inhibition, % at 10 µM; actives 3.8% (n = 220,000); AID 2732; CHO-K1 CHOP-promoter luciferase, tunicamycin-induced, 15-18 h;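 active means compounds that reduced the stress-induced luciferase reporter signal by more than about 70% of percent inhibition, limit read from the data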
CHOP inh conf: confirmation of CHOP induction inhibitors | CHO-CHOP promoter luciferase reporter, tunicamycin-induced, luminescence | actives 45% (n = 2,100) | shares compounds with CHOP inh | inhibition, % at 10 µM;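 active means mean of three repeat readings of reporter signal inhibition above a set limit, cut at about 70% in these data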
CHOP UPR conf: confirmation of apoptotic unfolded protein response (CHOP) activators | shares compounds with UPR CHOP act | CHO-CHOP cells, CHOP-luciferase reporter luminescence; percent of tunicamycin response, DMSO as zero | activation, % at 10 µM | actives 64% (n = 1,000); in the data active means activation above about 33%
XBP1 UPR conf: adaptive UPR (XBP1) activation, confirmed. shares compounds with XBP1 UPR activ. CHO-XBP1 IRE1-XBP1 luciferase reporter, luminescence. activation, % at 20 µM. actives 63% (n = 1,000). AID 485299;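 active means reporter signal at least 30% of the positive control's activation in two or more of four replicate wells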
TLR9-MyD88 conf: TLR9-MyD88 interaction inhibition, confirmation. CHO TLR9/MyD88 BLA complementation, CCF4 FRET ratio. shares compounds with TLR9-MyD88 block. inhibition, % at 4.98 µM. AID 540250. actives 51% (n = 680);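 active means mean inhibition across three repeats above about 21% taken from the earlier screen, limit read from the data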;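 further: blue over green emission ratio reports constitutive TLR9 MyD88 association via BLA complementation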
BLA counter-1: non-selective beta-lactamase inhibitors in TLR9-MyD88 counter-screen; shares compounds with TLR9-MyD88 block; CHO-BLA cells, CCF4 FRET ratio, BLA reporter; inhibition, % at 4.98 µM; actives 7% (n = 680); AID 540251;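 active means mean inhibition above a 50% cutoff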;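 further: counterscreen of TLR9-MyD88 hits on CMV-driven BLA in CHO-K1 cells; higher means less blue over green ratio so more BLA blockade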
TLR9 CHO tox: CHO cell toxicity counter-screen for TLR9-MyD88 inhibitors; shares compounds with TLR9-MyD88 block; TLR9-MyD88 CHO cells cytotoxicity, luminescence; inhibition, % at 4.98 µM; actives 39% (n = 680); in the data active means inhibition above about 11%
NOD2-RIPK2 conf: confirmation of human NOD2-RIPK2 interaction inhibitors. shares compounds with NOD2-RIPK2 inh. CHO cells, NOD2-RIPK2 BLA complementation, CCF4 FRET. inhibition, % at 4.98 µM. actives 70% (n = 1,200);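 active means mean inhibition across replicates above a set limit taken from the earlier primary screen, cut at about 21% in these data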
BLA counter-2: counter-screen for NOD2-RIPK2 interaction inhibitors: BLA reporter | shares compounds with NOD2-RIPK2 inh | CHO BLA reporter, CCF4 FRET ratio, counterscreen | inhibition, % at 4.98 µM | actives 57% (n = 1,200);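 active means mean inhibition above the low-control mean inhibition plus three low-control SD, cut at about 11% in these data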
Hits are given with their value; i = inactive; nt = no result given.

SMILES | NOD2-RIPK2 inh | TLR9-MyD88 block | XBP1 UPR activ | UPR CHOP act | TLR4-MyD88 BLA | CHOP inh | CHOP inh conf | others
CCN(C(=O)c1cc(OC)c(OC)c(OC)c1)C1CCCCC1 | i | i | nt | nt | nt | nt | nt
CCCCS(=O)(=O)/C=C\C=C/S(=O)(=O)CCCC | 91 | 34 | i | i | i | nt | 127 | TLR9-MyD88 conf=37;BLA counter-1=i;TLR9 CHO tox=100
O=C(Nc1ccc(Cl)c([N+](=O)[O-])c1)c1ccc(NCCCN2CCOCC2)c([N+](=O)[O-])c1 | i | i | 42 | i | i | 97 | i | XBP1 UPR conf=i
CC1=C/C(=N\OS(=O)(=O)c2ccccc2)C(C)=CC1=O | 54 | i | i | i | i | 111 | 128 | NOD2-RIPK2 conf=51;BLA counter-2=13
CC1=C(C)/C(=N\OS(=O)(=O)c2ccc(C)cc2)C=CC1=O | 58 | i | nt | nt | i | 108 | 104 | NOD2-RIPK2 conf=54;BLA counter-2=i
COc1ccc(-c2nc(CCl)cs2)cc1OC | i | i | i | i | i | i | nt
O=[N+]([O-])c1ccc(Sc2nc3ccccc3o2)c([N+](=O)[O-])c1 | 30 | i | i | i | i | 109 | 122 | NOD2-RIPK2 conf=60;BLA counter-2=i
CCOC(=O)c1ccc(N2C(=O)C=CC2=O)cc1 | i | i | i | 47 | i | 112 | i | CHOP UPR conf=33
CCOc1ccc(NC(=O)COc2ccc(C(=O)NCCc3ccccc3)cc2)cc1 | i | i | i | i | i | i | nt
CC(=O)Nc1cc(-c2cccnc2)cn2c(-c3ccc(F)cc3)cnc12 | i | nt | nt | nt | nt | nt | nt
Fc1ccc(Sc2nc(-c3ccccc3)nnc2C(F)(F)F)cc1 | i | i | i | 41 | i | 112 | i | CHOP UPR conf=i
CSc1cc(-c2ccc(Cl)cc2)n(Cc2ccccc2)c(=O)c1C#N | i | i | 32 | 44 | i | 101 | i | CHOP UPR conf=i;XBP1 UPR conf=i
N#C/C(=C/c1ccc(N2CCCCCC2)o1)c1ccc(Cl)cc1 | 39 | 24 | i | 92 | i | 103 | i | CHOP UPR conf=i;TLR9-MyD88 conf=i;BLA counter-1=i;TLR9 CHO tox=84;NOD2-RIPK2 conf=28;BLA counter-2=14
c1ccc(CNc2nc(-c3ccccc3)nc3ccccc23)cc1 | i | i | i | i | nt | nt | nt
Cc1ccc(C(=O)Nc2ccc(S(=O)(=O)N3CCCC3)cc2)o1 | i | i | i | i | nt | nt | nt
O=S(=O)(c1ccccc1)N1CCC(n2nnc3cc(F)ccc32)CC1 | i | i | i | i | i | i | nt
Cc1cccc(NC(=O)Nc2nnc([C@@H]3C[C@H](O)[C@@H](CO)O3)s2)c1 | i | nt | nt | nt | nt | nt | nt
Cc1ccc(-c2nc3sc(C(N)=O)c(N)c3c3c2CCCC3)cc1 | i | i | i | i | i | i | nt
Cc1ccc2nc(SCC(=O)Nc3cc(C(F)(F)F)ccc3N3CCOCC3)[nH]c2c1 | 34 | i | 35 | i | i | nt | i | XBP1 UPR conf=40;NOD2-RIPK2 conf=i;BLA counter-2=i
COc1ccc(NC(=O)/C(Cl)=C(/Cl)S(=O)Cc2ccc(Cl)cc2)cn1 (configuration not stated) | 68 | 54 | i | i | i | 107 | 140 | TLR9-MyD88 conf=56;BLA counter-1=i;TLR9 CHO tox=99
O=C(OCn1ncc(Br)c(Br)c1=O)c1ccccc1Cl | 82 | 32 | i | i | i | 111 | 124 | TLR9-MyD88 conf=36;BLA counter-1=i;TLR9 CHO tox=100
BrC(/C=N/N1CCN(Cc2ccccc2)CC1)=C/c1ccccc1 | i | i | i | i | nt | i | nt
COc1ccc(NC(=O)CCNC(=O)N2CC(=O)Nc3ccccc32)cc1OC | i | i | nt | nt | nt | nt | nt
CC(C)(C=O)C1=CC(=O)c2ccccc2C1=O | 23 | i | nt | nt | i | 98 | i | NOD2-RIPK2 conf=86;BLA counter-2=i
Cc1ccc(Nc2nc(N)c([N+](=O)[O-])c(NCc3ccco3)n2)cc1 | 25 | i | i | i | i | 101 | i | NOD2-RIPK2 conf=i;BLA counter-2=i
SMILES | NOD2-RIPK2 inh | TLR9-MyD88 block | XBP1 UPR activ | UPR CHOP act | TLR4-MyD88 BLA | CHOP inh | CHOP inh conf | others
CC1=C(C(=O)N2CCCCCC2)CC(CC(=O)NCCN2CCOCC2)C(=O)N1Cc1ccc(F)cc1 (configuration not stated) | i | nt | nt | nt | nt | nt | nt
O=c1[nH]c2ccc(Cl)cc2c(-c2ccccc2)c1SC(=S)N1CCCCC1 | i | i | i | i | i | i | nt
Cc1cccc(C)c1NC(=O)C(c1ccccc1)N1CCN(C)CC1 (configuration not stated) | i | nt | nt | nt | nt | nt | nt
CCCNC(=O)N1C[C@H](O)COC[C@H]2O[C@@H](CC(=O)N[C@@H]3CCN(Cc4ccccc4)C3)CC[C@@H]21 | i | nt | nt | nt | nt | nt | nt
COc1ccc(CP(=O)(c2ccccc2)c2ccccc2)cc1 | i | i | i | i | nt | nt | nt
Clc1ccc(NN(Cc2ccncc2)c2ccc(Cl)cc2)cc1 | i | i | nt | nt | nt | nt | nt
N#Cc1ccc(C(S(=O)(=O)Cc2ccccc2)S(=O)(=O)Cc2ccccc2)cc1 | i | i | nt | nt | nt | nt | nt
CC1=C(C(=O)N(C(C)C)C(C)C)CC(CC(=O)NCCCN(C)C)C(=O)N1CCCN1CCCC1=O (configuration not stated) | i | nt | nt | nt | nt | nt | nt
O=C1Nc2ccccc2/C1=C/C(=O)c1cccs1 | i | i | i | 74 | i | 104 | i | CHOP UPR conf=125
Cc1ccc(Nc2cc(C)nc(-c3ccccc3O)n2)cc1 | i | i | i | i | i | i | nt
COC(=O)c1cn[nH]c1NC(=S)Nc1ccc(Cl)c(Cl)c1 | i | 22 | i | i | i | 97 | i | TLR9-MyD88 conf=i;BLA counter-1=i;TLR9 CHO tox=i
O=C(CCl)c1ccc(Cc2ncc(C(F)(F)F)cc2Cl)s1 | i | i | i | 169 | i | 104 | i | CHOP UPR conf=169
